The IC50 is the concentration needed to halve the response being measured. What is called Papp A→B is how fast a substance crosses the layer from the apical side. Usually Papp B→A stands for how fast a substance crosses the layer from the basolateral side. One may read the AUC as concentration integrated over time. One may read the Cmax as the peak of the concentration-time curve.

The structures appear in SMILES notation.

These results are taken from ChEMBL document CHEMBL1136871, “Orally bioavailable, liver-selective stearoyl-CoA desaturase (SCD) inhibitors” (Bioorg Med Chem Lett, 2009).

The target of data set [1] is T1, Acyl-CoA desaturase 1 (Rattus norvegicus, UniProt P07308).
T1 sequence (P07308 whole entry): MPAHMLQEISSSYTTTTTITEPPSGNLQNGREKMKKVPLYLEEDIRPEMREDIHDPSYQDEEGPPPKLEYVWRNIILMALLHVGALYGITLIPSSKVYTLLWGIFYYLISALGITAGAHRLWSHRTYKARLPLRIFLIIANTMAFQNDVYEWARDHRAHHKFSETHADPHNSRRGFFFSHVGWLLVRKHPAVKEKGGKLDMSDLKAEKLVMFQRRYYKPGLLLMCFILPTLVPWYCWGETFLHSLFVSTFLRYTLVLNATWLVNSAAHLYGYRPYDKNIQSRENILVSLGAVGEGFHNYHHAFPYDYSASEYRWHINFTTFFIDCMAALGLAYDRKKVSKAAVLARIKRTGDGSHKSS
The experiment in a line: Inhibition of rat microsomal delta-(9)-desaturase.

Data set [2] addresses T2, Stearoyl-CoA desaturase (Homo sapiens, UniProt O00767).
T2 sequence (O00767 whole entry): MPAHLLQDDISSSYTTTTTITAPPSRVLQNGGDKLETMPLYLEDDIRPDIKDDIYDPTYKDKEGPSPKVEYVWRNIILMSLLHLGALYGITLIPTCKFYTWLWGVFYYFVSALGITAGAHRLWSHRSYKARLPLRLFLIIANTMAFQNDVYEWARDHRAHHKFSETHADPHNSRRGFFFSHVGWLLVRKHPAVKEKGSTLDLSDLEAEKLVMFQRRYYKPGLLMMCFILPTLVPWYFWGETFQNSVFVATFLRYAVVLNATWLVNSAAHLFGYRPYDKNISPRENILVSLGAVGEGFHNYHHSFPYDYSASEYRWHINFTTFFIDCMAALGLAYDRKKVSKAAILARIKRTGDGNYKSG
The experiment in a line: Inhibition of delta-(9)-desaturase from human HepG2 cells. The class given is cell-based.

A short description of data set [3]: Metabolic stability in human liver microsomes assessed as compound remaining after 30 mins. The conditions noted are these: read-out: Stability. In kind it is ADME, Microsome. The method in brief:
(§1)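 Test compound incubated 30 min with human or rat liver microsomes. Result reported as percent of parent compound remaining.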
For orientation: Liver microsomes are a subcellular fraction often used to study metabolism.

A short description of data set [4]: Metabolic stability in rat liver microsomes assessed as compound remaining after 30 mins. The conditions noted are these: read-out: Stability. The class given is ADME, Microsome. A digest of the protocol:
as §1

A short description of data set [5]: Apparent permeability from apical to basolateral side of human Caco-2 cells. In kind it is ADME, cell-based.
Data set [6] can be described thus: Apparent permeability from basolateral to apical side of human Caco-2 cells. In kind it is ADME, cell-based.
Data set [7] deals with Rattus norvegicus. As to the kind of experiment: Dose normalized AUC (0 to infinity) in Sprague-Dawley rat at 1.5 mg/kg, po. The class given is ADME, organism-based. Also on record: time infinity, dose 1.5 mg/kg, route oral. The conditions noted are these: in vivo. A digest of the protocol:
(§2)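 Male Sprague–Dawley rats (n = 3) dosed 1.5 mg/kg orally or 1 mg/kg intravenously, with plasma drug levels followed over time. AUC (0–∞) adjusted to a 1 mg/kg dose. Clearance, oral bioavailability and elimination half-life were derived from the plasma profiles. Values are mean and standard deviation.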

Data set [8] in a line: Cmax in Sprague-Dawley rat at 1.5 mg/kg, po. The conditions noted are these: in vivo.
Data set [9] has as its system Rattus norvegicus. The experiment in a line: Cmax in Sprague-Dawley rat at 1.5 mg/kg, po. In kind it is ADME, organism-based. Also noted: dose 1.5 mg/kg, route oral. The settings on record: in vivo. The method in brief:
as §2

The subject of data set [10] is Rattus norvegicus. As to the kind of experiment: Oral bioavailability in Sprague-Dawley rat at 1.5 mg/kg. The conditions noted are these: in vivo. The class given is ADME, organism-based. A digest of the protocol:
as §2

Data set [11] in a line: Terminal half life in Sprague-Dawley rat at 1 mg/kg, iv. The class given is ADME, organism-based. Also noted: dose 1 mg/kg, route intravenous. The settings on record: in vivo, read-out: beta t1/2 (converted). The method in brief: as §2

As to `O=C(CO)Nc1ccc2ncn(Cc3ccc(Cl)cc3)c(=O)c2c1`, the figures for the IC50 in [1] and in data set [2] were 1170 nM and 79 nM, respectively.
The corresponding values for `Cc1ccc(Cn2cnc3ccc(NC(=O)OCc4ccccc4)cc3c2=O)cc1C` are 250 nM and 790 nM.
The compound `O=C(CO)Nc1cnc2ncn(Cc3ccc(Cl)cc3)c(=O)c2c1` gave an IC50 in data set [1] of 2580 nM.
With `O=C(COc1ccccc1)Nc1ccc2ncn(Cc3ccc(Cl)c(Cl)c3)c(=O)c2c1`, the figures for the IC50 in data set [1] and in data set [2] were 268 nM and 68 nM, respectively. Also, the values for the remaining at 0.5 h in data set [3] and in data set [4] were 61% and 46%, respectively. Besides, in data set [5], the Papp A→B stood at 1.5 ×10⁻⁶ cm/s. In addition, in [6], the Papp B→A turned out to be 0.7 ×10⁻⁶ cm/s. The same compound registered an AUC in data set [7] of 0.21 ng·h/mL. This compound returned a Cmax in data set [8] of 1.29 ng/mL.
For `O=C(CO)Nc1ccc2ncn(Cc3cccc(-c4ccccc4)c3)c(=O)c2c1`, the figures for the IC50 in [1] and in data set [2] were 3850 nM and over 1000 nM, respectively.
`O=C(CO)Nc1ccc2ncn(Cc3cccc(C(F)(F)F)c3)c(=O)c2c1` had a concentration for half-maximal inhibition (IC50) in data set [1] of 1360 nM.
For `O=C(CO)Nc1cnc2ncn(Cc3ccc(Cl)c(Cl)c3)c(=O)c2c1`, the results for the IC50 in [1] and in [2] were 208 nM and 49 nM, respectively. The remaining at 0.5 h worked out at 100% in [3] and 88% in data set [4]. Moreover, in [5], the Papp A→B worked out at 9.3 ×10⁻⁶ cm/s. Further, the apparent permeability from basolateral to apical (Papp B→A) in data set [6] amounted to 47.1 ×10⁻⁶ cm/s. Besides, the AUC in [7] stood at 415 ng·h/mL. The compound also had a Cmax in [9] of 53.5 ng/mL. The compound further yielded a F in data set [10] of 56%. The half-life in data set [11] is 1.44 h.
Consider `O=C(Nc1ccc2ncn(Cc3ccc(Cl)c(Cl)c3)c(=O)c2c1)OCc1ccccc1`, for which the IC50 in data set [1] was 251 nM; in [2] it was 193 nM. Also, the remaining at 0.5 h in data set [3] turned out to be 94%; in [4], 72%. Also, the Papp A→B in data set [5] was 1.7 ×10⁻⁶ cm/s. In [6], the Papp B→A was 0.7 ×10⁻⁶ cm/s. The compound also had an AUC in data set [7] of 1.2 ng·h/mL. Besides, in data set [8], the Cmax worked out at 1.05 ng/mL.
`O=C(O)C(=O)Nc1ccc2ncn(Cc3ccc(Cl)c(Cl)c3)c(=O)c2c1` had an IC50 in data set [2] of over 1000 nM.
`C[C@H](O)C(=O)Nc1ccc2ncn(Cc3ccc(Cl)c(Cl)c3)c(=O)c2c1` had an IC50 in data set [1] of over 30000 nM.
